Our source for the inhibition of growth, inhibition in vivo and Activity values is ChEMBL document CHEMBL3286372, “Design, synthesis and structure-activity relationship of novel semi-synthetic flavonoids as antiproliferative agents” (2014).

One experiment relates to U-251. The experiment in a line: Growth inhibition of human U251 cells at 10 uM after 48 hrs by sulforhodamine B assay relative to control. Type of experiment: functional. Particulars: U-251, 48 h, read-out: GI. The essentials: (§1)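 NCI-60 primary single-dose screen at 10 µM with continuous 48 h exposure. Cell viability/growth read by sulforhodamine B protein staining. Reported as percent growth inhibition relative to untreated cells.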
On the technique in general: Sulforhodamine B stains cellular protein and so reports cell mass.

In the next experiment the test system is Ehrlich. The experiment in a line: Antitumor activity against mouse EAC cells allografted in BALB mouse assessed as tumor growth inhibition at 6 mg/kg, ip for 5 days relative to control. It is filed as functional. Particulars: 120 h, route intraperitoneal, read-out: TGI. The essentials:
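Female BALB mice; Ehrlich ascites carcinoma cells, 2×10^5 cells/mouse in 0.2 ml saline, injected s.c. into the left hind leg and grown 2 wk. Daily i.p. saline (control), 3 or 6 mg/kg for 5 days. Caliper size V = 0.4×a(b)^2, taken just before the first dose and 24 h after the last. Mean ± SEM, n = 6; ANOVA with Tukey-Kramer.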

Another experiment concerns K562. The experiment in a line: Growth inhibition of human K562 cells at 10 uM after 48 hrs by sulforhodamine B assay relative to control. Type of experiment: functional. Particulars: K562, 48 h, read-out: GI. The essentials: (§2)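 NCI-60 primary screen at a single dose of 10 µM with 48 h continuous exposure. Growth or viability read by sulforhodamine B protein staining and expressed as percent growth inhibition versus untreated cells.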

Experiment [1] is described as follows: Growth inhibition of human HCT15 cells at 10 uM after 48 hrs by sulforhodamine B assay relative to control. The note with it: HCT-15, 48 h, read-out: GI. It is filed as functional. The essentials:
as §2

The subject of the next experiment is HT-29. The experiment in a line: Growth inhibition of human HT-29 cells at 10 uM after 48 hrs by sulforhodamine B assay relative to control. Type of experiment: functional. The note with it: HT-29, 48 h, read-out: GI. The essentials:
as §2

The subject of a further experiment is 786-0. The experiment in a line: Growth inhibition of human 786-0 cells at 10 uM after 48 hrs by sulforhodamine B assay relative to control. Type of experiment: functional. The note with it: 786-0, 48 h, read-out: GI. The essentials:
as §2

The subject of the next experiment is M14. The experiment in a line: Growth inhibition of human M14 cells at 10 uM after 48 hrs by sulforhodamine B assay relative to control. Type of experiment: functional. The note with it: M14, 48 h, read-out: GI. The essentials: as §2
A further experiment concerns Mus musculus. The experiment in a line: Increase in GSK-3beta level in tumor of BALB mouse allografted with mouse EAC cells at 6 mg/kg, ip for 5 days by competitive ELISA relative to control. Type of experiment: functional, Ehrlich. Particulars: route intraperitoneal. The essentials: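 Female BALB mice bearing subcutaneous EAC tumours (2×10^5 cells in left hind leg, grown 2 wk). Dosed i.p. daily for 5 days; controls received saline. Excised tumours washed in cold saline and homogenised at 10% in PBS. GSK-3β measured by competitive ELISA, samples in duplicate. Change versus untreated controls, mean ± SEM, n = 6.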

A short description of experiment [2]: Growth inhibition of human UACC257 cells at 10 uM after 48 hrs by sulforhodamine B assay relative to control. It is filed as functional. Particulars: UACC-257, 48 h, read-out: GI. The essentials:
as §1

A further experiment deals with SF-268. The experiment in a line: Growth inhibition of human SF268 cells at 10 uM after 48 hrs by sulforhodamine B assay relative to control. Type of experiment: functional. The note with it: SF-268, 48 h, read-out: GI. The essentials: (§3)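 NCI-60 primary screen at a single 10 µM dose. Continuous 48 h exposure, with growth or viability estimated by sulforhodamine B protein staining. Reported as percent growth inhibition of treated cells relative to untreated growth.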

Experiment [3] can be described thus: Growth inhibition of human HOP92 cells at 10 uM after 48 hrs by sulforhodamine B assay relative to control. It is filed as functional. Particulars: HOP-92, 48 h, read-out: GI. The essentials: as §2
The nature of experiment [4]: Growth inhibition of human RXF393 cells at 10 uM after 48 hrs by sulforhodamine B assay relative to control. Type of experiment: functional. Particulars: RXF 393, 48 h, read-out: GI. The essentials:
as §3

Structures are written as SMILES.

`COc1c2occc2c(OC)c2c(=O)c(CN3CCOCC3)c(/C=C/c3ccc(N(C)C)cc3)oc12`: the inhibition of growth at 10 µM in the experiment on U-251 came out at 69%; with K562 it was 84%; in [1], 67%; in the experiment on HT-29 it was 82%; in the experiment on 786-0 it was 95%; in the experiment on M14 it was 63%. The inhibition of growth at 10 µM in experiment [2] stood at 76%. For the same molecule, in the experiment on Ehrlich, the inhibition in vivo at 6 mg/kg stood at 57.1%. The same molecule had an Activity in the experiment on Mus musculus of 197.2%.

As to `COc1c2occc2c(OC)c2c(=O)c(CN3CCOCC3)c(/C=C/c3ccc(Cl)cc3)oc12`, the values for the inhibition of growth at 10 µM (in the experiment on SF-268; in experiment [3]) were 67% and 95%, respectively.

In the case of `C=CCc1c2c(c(OC)c3ccoc13)C(=O)/C(=C/c1ccccc1OC)O2`, the inhibition of growth at 10 µM in experiment [4] worked out at 75%.
